Results as given in paper PMC2901902 (Nature, 2010).

Legend:
[1] = test system: H3K14ac sites in the C2C12 cell nucleus; assay: Immunofluorescence co-localization with H3K14ac in C2C12 cell nucleus; type: cell-based, mouse; details: ectopically expressed EGFP-fusion DPF3b; confocal fluorescence imaging
Procedure, shortened: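 C2C12 myoblasts grown in DMEM with 10% fetal calf serum were transfected with full-length human DPF3b fused to EGFP. H3K14ac was stained with the same anti-H3K14ac antibody used for ChIP and a Texas Red-conjugated secondary. Nuclear overlap of the EGFP and Texas Red signals was imaged on an automated confocal microscope and images were overlaid.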

Pitx2 = assay: Endogenous Pitx2 transcript level in transfected C2C12 cells; type: cell-based, mouse; details: C2C12 cells 2 days following transfection
[2] = test system: H3K14ac at the mouse Pitx2 promoter site; assay: Re-ChIP; type: cell-based; details: transfected C2C12 cells, qualitative

B1: DPF3b: full length human DPF3b cloned into pEGFP-C1 vector, transfected in C2C12 cells (protein)
chain: MATVIHNPLKALGDQFYKEAIEHCRSYNSRLCAERSVRLPFLDSQTGVAQNNCYIWMEKRHRGPGLAPGQLYTYPARCWRKKRRLHPPEDPKLRLLEIKPEVELPLKKDGFTSESTTLEALLRGEGVEKKVDAREEESIQEIQRVLENDENVEEGNEEEDLEEDIPKRKNRTRGRARGSAGGRRRHDAASQEDHDKPYVCDICGKRYKNRPGLSYHYAHTHLASEEGDEAQDQETRSPPNHRNENHRPQKGPDGTVIPNNYCDFCLGGSNMNKKSGRPEELVSCADCGRSGHPTCLQFTLNMTEAVKTYKWQCIECKSCILCGTSENDDQLLFCDDCDRGYHMYCLNPPVAEPPEGSWSCHLCWELLKEKASAFGCQA
modifications: left off: EGFP, end not stated, kept
co-localization with H3K14ac sites in C2C12 cell nucleus [1]: co-localized with H3K14ac sites | enhancement of endogenous Pitx2 transcript (Pitx2): more than 3 fold | DPF3b/H3K14ac interaction at Pitx2 promoter [2]: interacts with H3K14ac at the Pitx2 promoter site
